Results taken from ChEMBL document CHEMBL2429859, “Inhibiting aberrant signal transducer and activator of transcription protein activation with tetrapodal, small molecule Src homology 2 domain binders: promising agents against multiple myeloma” (J Med Chem, 2013).
The source made the active and inactive calls. No cut-off for these calls is given here.

Legend:
JJN-3 [1] = test: Inhibition of total Stat3 level in human JJN-3 cells at 10 to 30 uM after 6 hrs by Western blot analysis; format: functional, cell-based
Summary of the method: (§1)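 Treated cells were washed in cold PBS and lysed 30 min on ice in Tris-HCl pH 7.4/NaCl/EDTA/1% NP-40 with PMSF, vanadate and protease inhibitors. Lysates were Bradford-normalized, and 10-30 µg protein was run on 7-10% SDS-PAGE and transferred to PVDF. Blots were blocked in 5% BSA/TBST, probed overnight at 4 °C, then with HRP secondary, and detected by ECL.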

JJN-3 [2] = test: Induction of apoptosis in human JJN-3 cells at 10 to 20 uM by annexin V/propidium iodide staining-based flow cytometric analysis; format: functional, cell-based
Summary of the method: (§2)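 Apoptosis was measured by flow cytometry of Annexin V and propidium iodide staining. Viable, early apoptotic and late apoptotic cells were scored by quadrant, with time points at 24 and 48 h.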

[3] = target: T1, Signal transducer and activator of transcription 3 (Homo sapiens, UniProt P40763); test: Inhibition of Stat3-mediated luciferase expression in human 8226 cells at 15 to 30 uM after 6 hrs relative to control; format: cell-based
Summary of the method: (§3)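 Myeloma cells stably carried a Stat3-driven firefly luciferase reporter (puromycin-selected) and a CMV-driven Renilla luciferase internal control (hygromycin-selected), each selected for 2 weeks. After drug treatment, dual luciferase activity was read as relative luciferase units, firefly/Renilla.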

[4] = Cytotoxicity against CD138-negative BMNC isolated from multiple myeloma patient assessed as cell viability at > 20 uM; conditions: human
Summary of the method: (§4)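 Bone marrow mononuclear cells were isolated by Ficoll-Paque separation from 6 myeloma patient aspirates, cultured, and treated with compound. Cells were stained for CD138 and Annexin V, and the decrease in CD138+ (myeloma) and CD138- (non-myeloma) populations was reported.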

[5] = target: T2, Signal transducer and activator of transcription 5A (Homo sapiens) (UniProt P42229); test: Inhibition of GM-CSF-induced Stat5 phosphorylation in serum-starved human U937 cells at 10 to 20 uM incubated for 4 hrs prior to GM-CSF induction measured after 15 mins by phopsho-flow cytometric analysis; format: cell-based; conditions: U-937
T2 sequence (whole entry): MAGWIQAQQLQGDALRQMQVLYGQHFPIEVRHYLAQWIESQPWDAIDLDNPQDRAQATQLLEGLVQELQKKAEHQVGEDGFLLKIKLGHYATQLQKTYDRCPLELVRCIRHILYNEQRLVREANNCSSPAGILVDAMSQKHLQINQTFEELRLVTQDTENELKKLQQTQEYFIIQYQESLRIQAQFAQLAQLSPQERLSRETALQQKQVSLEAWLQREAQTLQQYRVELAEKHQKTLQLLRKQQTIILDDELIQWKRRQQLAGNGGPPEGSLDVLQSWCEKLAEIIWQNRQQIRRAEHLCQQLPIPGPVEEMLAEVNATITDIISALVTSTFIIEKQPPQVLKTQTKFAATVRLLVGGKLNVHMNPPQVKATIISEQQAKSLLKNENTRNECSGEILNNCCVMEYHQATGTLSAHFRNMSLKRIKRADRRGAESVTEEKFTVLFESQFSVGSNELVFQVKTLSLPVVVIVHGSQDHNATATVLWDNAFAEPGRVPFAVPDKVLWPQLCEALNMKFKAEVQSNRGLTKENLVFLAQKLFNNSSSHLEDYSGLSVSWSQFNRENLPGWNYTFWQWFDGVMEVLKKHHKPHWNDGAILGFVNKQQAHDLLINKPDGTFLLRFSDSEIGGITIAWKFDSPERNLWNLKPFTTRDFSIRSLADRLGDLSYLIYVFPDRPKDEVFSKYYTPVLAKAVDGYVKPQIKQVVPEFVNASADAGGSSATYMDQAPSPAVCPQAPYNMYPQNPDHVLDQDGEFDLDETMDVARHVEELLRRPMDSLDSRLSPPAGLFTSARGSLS
Summary of the method: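 Serum-starved U937 cells were pretreated with compound for 4 h, then stimulated 15 min with IL-6 (Stat3), GM-CSF (Stat5) or IFN (Stat1). Phosphorylation of each STAT was quantified by phospho-flow cytometry.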

[6] = target: Tyrosine-protein kinase JAK2 (Homo sapiens) (UniProt O60674); test: Inhibition of JAK2 JH1 domain (unknown origin) assessed as residual activity at 5 uM relative to control
Summary of the method: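 Kinase profiling used a KinomeScan at 5 µM across 132 kinases, including 37 with SH2 domains.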

[7] = Cytotoxicity against CD138-positive BMNC isolated from multiple myeloma patient assessed as cell viability at 20 uM; format: functional; conditions: Homo sapiens, read-out: Activity; summary of the method: as §4
[8] = Cytotoxicity against BMNC isolated from multiple myeloma patient assessed as inhibition of hematopoietic progenitor colony formation at 30 uM; conditions: human
[9] = target: T1, Signal transducer and activator of transcription 3; test: Inhibition of Stat3-mediated luciferase expression in human XG6 cells at 15 to 30 uM after 6 hrs relative to control; format: cell-based; summary of the method: as §3
XG6 [10] = test: Induction of apoptosis in human XG6 cells at 10 to 15 uM by annexin V/propidium iodide staining-based flow cytometric analysis; format: functional, cell-based; summary of the method: as §2
RPMI-8226 [11] = test: Cytotoxicity against human RPMI8226 cells assessed as cell viability at 7.5 uM after 72 hrs by MTT assay; format: functional, cell-based
Summary of the method: (§5)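 Myeloma lines were seeded at 1-3 x 10^4 cells per well onto compound or vehicle, in triplicate, and cultured 72 h at 37 °C in 5% CO2. Viability was measured colorimetrically by MTT assay relative to DMSO control. EC50 was fitted to a standard dose-response curve where applicable.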

RPMI-8226 [12] = test: Induction of apoptosis in human RPMI8226 cells at 10 to 15 uM by annexin V/propidium iodide staining-based flow cytometric analysis; format: functional, cell-based; conditions: TDE = time-dependent effect; summary of the method: as §2
XG6 [13] = test: Cytotoxicity against human XG6 cells assessed as cell viability at 7.5 uM after 72 hrs by MTT assay; format: functional, cell-based; summary of the method: as §5
JJN-3 [14] = test: Induction of apoptosis in human JJN-3 cells at 10 to 15 uM by annexin V/propidium iodide staining-based flow cytometric analysis; format: functional, cell-based; summary of the method: as §2
JJN-3 [15] = test: Induction of apoptosis in human JJN-3 cells assessed as induction of PARP cleavage at 5 to 10 uM by Western blot analysis; format: functional, cell-based; summary of the method: as §1
[16] = target: T1, Signal transducer and activator of transcription 3; test: Inhibition of Stat3-mediated luciferase expression in human XG6 cells at 7.5 to 15 uM after 6 hrs relative to control; format: cell-based; summary of the method: as §3

T1 sequence (P40763 whole entry): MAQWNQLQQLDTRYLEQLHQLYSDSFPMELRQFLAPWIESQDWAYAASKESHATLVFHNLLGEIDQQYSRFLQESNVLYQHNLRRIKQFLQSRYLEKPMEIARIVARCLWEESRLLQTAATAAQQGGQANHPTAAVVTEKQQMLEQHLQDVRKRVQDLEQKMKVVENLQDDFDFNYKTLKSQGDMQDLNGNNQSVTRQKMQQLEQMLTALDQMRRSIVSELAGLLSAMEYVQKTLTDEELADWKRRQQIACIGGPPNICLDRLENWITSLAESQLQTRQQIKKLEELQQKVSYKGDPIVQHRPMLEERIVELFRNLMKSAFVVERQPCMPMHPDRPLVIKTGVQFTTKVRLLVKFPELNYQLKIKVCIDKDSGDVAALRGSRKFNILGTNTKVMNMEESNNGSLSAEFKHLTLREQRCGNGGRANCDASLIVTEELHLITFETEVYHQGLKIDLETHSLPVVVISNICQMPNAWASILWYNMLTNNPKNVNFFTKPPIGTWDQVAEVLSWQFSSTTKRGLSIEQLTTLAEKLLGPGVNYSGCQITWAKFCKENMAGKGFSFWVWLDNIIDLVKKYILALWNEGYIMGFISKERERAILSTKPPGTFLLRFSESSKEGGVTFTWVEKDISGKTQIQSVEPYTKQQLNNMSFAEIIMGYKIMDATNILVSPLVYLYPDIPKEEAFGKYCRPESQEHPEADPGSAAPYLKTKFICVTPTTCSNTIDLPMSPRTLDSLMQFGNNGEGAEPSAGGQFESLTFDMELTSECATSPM
Sequence of Tyrosine-protein kinase JAK2 (Homo sapiens) (O60674 whole entry, the tested form may be a part): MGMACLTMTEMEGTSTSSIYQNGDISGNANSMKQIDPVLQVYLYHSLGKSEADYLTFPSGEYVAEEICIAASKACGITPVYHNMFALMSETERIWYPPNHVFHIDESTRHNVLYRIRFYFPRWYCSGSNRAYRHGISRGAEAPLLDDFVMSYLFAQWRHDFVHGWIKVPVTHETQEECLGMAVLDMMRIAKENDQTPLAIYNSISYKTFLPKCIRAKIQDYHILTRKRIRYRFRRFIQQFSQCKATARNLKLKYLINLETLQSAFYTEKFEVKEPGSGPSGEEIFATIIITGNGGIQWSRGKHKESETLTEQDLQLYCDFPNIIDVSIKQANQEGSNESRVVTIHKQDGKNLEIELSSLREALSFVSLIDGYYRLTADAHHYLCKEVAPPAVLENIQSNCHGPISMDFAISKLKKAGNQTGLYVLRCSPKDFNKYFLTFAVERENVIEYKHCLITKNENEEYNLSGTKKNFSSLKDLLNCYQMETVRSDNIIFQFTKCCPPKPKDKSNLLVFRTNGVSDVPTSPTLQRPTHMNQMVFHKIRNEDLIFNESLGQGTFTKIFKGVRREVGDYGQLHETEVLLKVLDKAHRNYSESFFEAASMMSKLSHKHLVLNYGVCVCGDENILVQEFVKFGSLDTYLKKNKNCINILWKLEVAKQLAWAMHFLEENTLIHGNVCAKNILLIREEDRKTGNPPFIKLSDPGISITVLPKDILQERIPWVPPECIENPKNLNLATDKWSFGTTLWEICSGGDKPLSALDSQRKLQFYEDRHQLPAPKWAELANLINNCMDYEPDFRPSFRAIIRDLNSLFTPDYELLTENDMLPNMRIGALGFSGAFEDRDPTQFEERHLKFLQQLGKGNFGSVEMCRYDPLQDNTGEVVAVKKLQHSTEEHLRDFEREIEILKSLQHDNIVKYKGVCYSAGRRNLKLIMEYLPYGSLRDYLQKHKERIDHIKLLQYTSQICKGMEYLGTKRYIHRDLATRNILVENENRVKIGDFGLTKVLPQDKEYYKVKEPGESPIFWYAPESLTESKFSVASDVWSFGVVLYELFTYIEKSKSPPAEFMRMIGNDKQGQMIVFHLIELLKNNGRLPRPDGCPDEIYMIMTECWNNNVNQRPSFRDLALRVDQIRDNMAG

In the case of `Cc1ccc(S(=O)(=O)N(CC(=O)N(Cc2ccc(C3CCCCC3)cc2)c2ccc(C(=O)O)c(O)c2)Cc2ccccc2C(F)(F)F)cc1`, the inhibition (JJN-3 [1]) is reported as “inactive”, the Activity (JJN-3 [2]) is reported as “Active” and the inhibition [3] is reported as 50%. For the same compound, the Activity [4] was “Non-toxic”, the inhibition [5] was “Active” and the Activity [6] was 84%. The viability at 20 µM [7] was > 50%, the Activity [8] was “Non-toxic” and the inhibition [9] was 50%.

With `O=C(O)c1ccc(N(Cc2ccc(C3CCCCC3)cc2)C(=O)CN(Cc2ccccc2C(F)(F)F)S(=O)(=O)c2c(F)c(F)c(F)c(F)c2F)cc1O` the Activity (XG6 [10]) was “Active”, the Activity (RPMI-8226 [11]) was “Active” and the Activity (RPMI-8226 [12]) was “tde”. The inhibition [5] was “Active”, the Activity (XG6 [13]) was “Active” and the Activity (JJN-3 [14]) was “Active”. The Activity (JJN-3 [15]) was “Active” and the inhibition [16] was 50%.
